# Measured values as given in article PMC3051377 (British Journal of Pharmacology, 2011).
# Assays:
# [1] = test system: Gs/olf G-proteins; assay: Kinetics of 500 nM [3H]GDP binding to Gs/olf G-proteins; design: species or system Chinese hamster
# [2] = biological target: T1, human M2 muscarinic receptor (Homo sapiens, UniProt P08172); assay: Agonist-stimulated [35S]GTPγS binding to membranes from M2 CHO cells; type: biochemical
# T1 sequence (P08172 1-466): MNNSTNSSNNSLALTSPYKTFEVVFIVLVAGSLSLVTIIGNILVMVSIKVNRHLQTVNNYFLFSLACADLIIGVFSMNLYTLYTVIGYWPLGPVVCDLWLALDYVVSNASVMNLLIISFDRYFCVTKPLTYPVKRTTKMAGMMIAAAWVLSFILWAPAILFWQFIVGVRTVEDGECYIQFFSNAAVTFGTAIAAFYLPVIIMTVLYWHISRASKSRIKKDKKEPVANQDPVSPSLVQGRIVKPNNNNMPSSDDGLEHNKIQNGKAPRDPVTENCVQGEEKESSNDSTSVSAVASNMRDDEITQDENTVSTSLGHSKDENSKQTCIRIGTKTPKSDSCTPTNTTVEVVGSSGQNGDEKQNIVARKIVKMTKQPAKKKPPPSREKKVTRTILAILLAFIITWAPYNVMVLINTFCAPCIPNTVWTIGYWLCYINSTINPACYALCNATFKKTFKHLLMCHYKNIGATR
# [3] = test system: wild-type (non-transfected) CHO cells; assay: [35S]GTPγS binding at wild-type; type: biochemical, Chinese hamster
# In short: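 Membranes were incubated 60 min with 50 µM GDP and agonist. They were then incubated with 500 pM [³⁵S]GTPγS for 20 min at 30°C in 100 mM NaCl, 20 mM Na-HEPES, 10 mM MgCl₂ (pH 7.4) with 1 mM DTT, about 10 µg protein per sample. Non-specific binding was taken with 1 µM GTPγS. Read-out was filtration and scintillation counting.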
# [4] = biological target: T2, Gs/olf G-proteins (Homo sapiens, UniProt P08172); assay: biochemical; type: biochemical, Chinese hamster; conditions: Gs/olf
# T2 sequence (P08172 1-466): T1 sequence (P08172 1-466)
# [5] = biological target: T3, M2 receptor-G-protein complex (Homo sapiens, UniProt P08172); type: binding; conditions: Eqn 8, GDP-less membranes, 1 nM [3H]NMS
# T3 sequence (P08172 1-466): T1 sequence (P08172 1-466)
# [6] = biological target: T4, Gi/o G-proteins (Homo sapiens, UniProt P08172); assay: biochemical; type: biochemical, Chinese hamster; conditions: Gi/o
# T4 sequence (P08172 1-466): T1 sequence (P08172 1-466)
# [7] = biological target: T5, Gq/11 G-proteins (Homo sapiens, UniProt P08172); assay: [35S]GTPγS binding to Gq/11 G-proteins; type: biochemical, Chinese hamster; conditions: Gq/11
# T5 sequence (P08172 1-466): T1 sequence (P08172 1-466)
# [8] = biological target: T4, Gi/o G-proteins; assay: biochemical; type: binding, Chinese hamster; conditions: Gi/o; cooperativity between agonist and [3H]GDP binding
# [9] = biological target: T5, Gq/11 G-proteins; type: binding, Chinese hamster; conditions: Gq/11; cooperativity between agonist and [3H]GDP binding
# [10] = biological target: T3, M2 receptor-G-protein complex; type: binding
# [11] = test system: Gi/o G-proteins; assay: Kinetics of 500 nM [3H]GDP binding to Gi/o G-proteins; design: species or system Chinese hamster
# [12] = biological target: T2, Gs/olf G-proteins; assay: biochemical; type: binding, Chinese hamster; conditions: Gs/olf; cooperativity between agonist and [3H]GDP binding
# [13] = test system: G-proteins in GDP-less membranes of CHO-M2 cells; assay: Kinetics of [3H]GDP binding to GDP-less membranes; design: species or system Chinese hamster
# In short: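 GDP-less CHO-M2 membranes, 30°C. Association of 500 nM [³H]GDP was measured after 20 min pre-incubation with buffer, 10 or 100 µM agonist, or 0.1 µM antagonist. For dissociation, membranes were prelabelled with 500 nM [³H]GDP for 180 min, then chased with 50 µM GDP alone or with ligand. Slow and fast rate constants came from biphasic fits.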
# [14] = test system: G-proteins in GDP-less membranes of CHO-M2 cells; assay: Kinetics of [35S]GTPγS binding to GDP-less membranes; design: species or system Chinese hamster
# In short: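 GDP-less CHO-M2 membranes, 30°C. Association of 1 nM [³⁵S]GTPγS was measured after 20 min pre-incubation with buffer or 100 µM agonist, ±50 µM GDP. For dissociation, membranes were preloaded 90 min with 1 nM [³⁵S]GTPγS ±50 µM GDP, then chased with 1 µM GTPγS alone or with agonist. Filtration on glass-fibre filters, scintillation counting. Three experiments in quadruplicate; exponential association/dissociation fits.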
# [15] = 100 µM carbachol, presence of 50 µM GDP
# [16] = NMS (100 nM), presence of 50 µM GDP
# [17] = 1 nM [35S]GTPγS, GDP-less membranes, no GDP, no ligand
smiles,measurement,setting,value
C[N+](C)(C)CCOC(N)=O [Carbachol],Beq of [3H]GDP,[1]; 10 µM carbachol,0.43 ± 0.02 fmol·µg^−1 protein
same,decrease of [3H]GDP equilibrium binding,[1]; 10 µM carbachol,1.9 fold
same,Beq of [3H]GDP,[1]; 100 µM carbachol,0.10 ± 0.01 fmol·µg^−1 protein
same,decrease of [3H]GDP equilibrium binding,[1]; 100 µM carbachol,8.1 fold
same,effect on [3H]GDP binding association rate,[1]; 10 and 100 µM carbachol,no effect
same,maximal increase of [35S]GTPγS binding (Emax),[2],threefold
same,nH,"[2]; Hill coefficient, Eqn 2",0.81 ± 0.05
same,effect on [35S]GTPγS binding,[3],no effect
same,EMAX,[4],1.82 ± 0.05 fold increase over basal binding
same,reduction of agonist affinity by GDP (factor of cooperativity β),[5],200 fold
same,EMAX,[6],2.89 ± 0.06 fold increase over basal binding
same,EMAX,[7],1.61 ± 0.02 fold increase over basal binding
same,pα,[8],−2.3 ± 0.2
same,pα,[9],−0.85 ± 0.09
same,factor of cooperativity α between binding of [3H]GDP and agonist (pα),"[10]; 10 µM [3H]GDP, GDP-less membranes, n=3",−2.3 ± 0.2
same,Beq1 of [3H]GDP,[11]; 10 µM carbachol,1.7 ± 0.2 fmol·µg^−1 protein
same,decrease of [3H]GDP equilibrium binding,[11]; 10 µM carbachol,1.8 fold
same,f2 of [3H]GDP dissociation,[11]; 10 µM carbachol,38 ± 4%
same,Beq1 of [3H]GDP,[11]; 100 µM carbachol,0.35 ± 0.03 fmol·µg^−1 protein
same,decrease of [3H]GDP equilibrium binding,[11]; 100 µM carbachol,ninefold
same,f2 of [3H]GDP dissociation,[11]; 100 µM carbachol,36 ± 5%
same,slowing of association of [3H]GDP in comparison to fast sites,[11]; 100 µM carbachol,12 fold
same,pα,[12],−1.2 ± 0.1
same,"slowing of [3H]GDP association, faster fraction",[13]; 10 µM carbachol,twofold
same,effect on kinetics of [35S]GTPγS binding,"[14]; 100 µM carbachol, absence of GDP",did not change
same,effect on rate of dissociation of [35S]GTPγS,[14]; [15],no effect
same,increase of equilibrium binding of [35S]GTPγS,[14]; [15],fourfold
same,Beq of [35S]GTPγS,"[14]; GDP-less membranes, 50 µM GDP +100 µM carbachol",4.85 ± 0.19 ^*a fmol·µg^−1protein
same,Beq of [35S]GTPγS,"[14]; GDP-less membranes, no GDP, +100 µM carbachol",5.70 ± 0.25 fmol·µg^−1protein
"C[N+]1(C)[C@@H]2C[C@@H](OC(=O)[C@H](CO)c3ccccc3)C[C@H]1[C@@H]1O[C@@H]12 [NMS, N-methylscopolamine]",behaviour in [35S]GTPγS binding,[2]; Figures 1 and 8,inverse agonist
same,effect on [3H]GDP binding,"[10]; 10 µM [3H]GDP, increasing ligand concentration",did not affect
same,cooperativity between NMS and GDP,[10]; Figures 6 and 7,neutral
same,effect on GDP dissociation,[13]; 100 nM NMS (Figure 4 right),only slightly slows down
same,Beq of [35S]GTPγS,"[14]; GDP-less membranes, 50 µM GDP +100 nM NMS",1.20 ± 0.11 fmol·µg^−1protein
same,effect on dissociation kinetics of [35S]GTPγS,[14]; [16],did not change
same,slowing of association of [35S]GTPγS,[14]; [16],25%
"Nc1nc2c(ncn2[C@@H]2O[C@H](COP(=O)(O)OP(=O)(O)OP(O)(O)=S)[C@@H](O)[C@H]2O)c(=O)[nH]1 [GTPγS, guanosine-5′-γ−thiotriphosphate]",Beq,[14]; [17],5.66 ± 0.22 fmol·µg^−1protein
same,koff,[14]; [17],9e-05 ± 3.61e-06 s⁻¹
